Laboratory results as given in ChEMBL document CHEMBL1135864, “Novel amide-based inhibitors of inosine 5'-monophosphate dehydrogenase” (Bioorg Med Chem Lett, 2002).

Tests used:
[1] = target: T1, Inosine-5'-monophosphate dehydrogenase 2 (Homo sapiens, UniProt P12268); assay: Inhibitory activity of compound was evaluated against the Inosine-5'-monophosphate dehydrogenase 2
Method in brief: (§1)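 Human type II IMPDH expressed in and purified from E. coli, used at 40 nM. Buffer was 0.1 M Tris, 0.1 M KCl, 3 mM EDTA pH 8.0 with 2 mM DTT and 400 µM IMP. Compounds were added from DMSO (final 2.5%), and the reaction was started with NAD (final 400 µM). After 2 h at 25 °C, NADH absorbance was read at 340 nm. IC50 was taken from a four-parameter logistic fit.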

CCRF-CEM [2] = assay: Inhibition of human T-lymphoblast CEM cell (ATCC) proliferation; At this concentration no inhibition was observed; assay type: functional, cell-based
CCRF-CEM [3] = assay: The human T-lymphoblast CEM cell (ATCC) proliferation inhibitory activity was determined; assay type: functional, cell-based
Method in brief: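 CEM human T-lymphoblasts were grown in RPMI 1640 with 10% heat-inactivated FBS and penicillin/streptomycin, then seeded at 3000 cells/well with 0.5% DMSO. Compounds were tested in triplicate, top final concentration 10 uM, in 3-fold serial dilutions, for 72 h at 5% CO2. Viability was read by Alamar Blue (10% v/v, final 5 h), fluorescence ex/em 530/590 nm.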

[4] = target: Inosine-5'-monophosphate dehydrogenase 1 (Homo sapiens, UniProt P20839); assay: Inhibitory activity of compound was evaluated against the Inosine-5'-monophosphate dehydrogenase 1
[5] = target: T1, Inosine-5'-monophosphate dehydrogenase 2; assay: Inhibitory activity of compound was evaluated against the inosine monophosphate dehydrogenase -II (IMPDH-II) enzyme; method in brief: as §1

Sequence of Inosine-5'-monophosphate dehydrogenase 1 (P20839 whole entry): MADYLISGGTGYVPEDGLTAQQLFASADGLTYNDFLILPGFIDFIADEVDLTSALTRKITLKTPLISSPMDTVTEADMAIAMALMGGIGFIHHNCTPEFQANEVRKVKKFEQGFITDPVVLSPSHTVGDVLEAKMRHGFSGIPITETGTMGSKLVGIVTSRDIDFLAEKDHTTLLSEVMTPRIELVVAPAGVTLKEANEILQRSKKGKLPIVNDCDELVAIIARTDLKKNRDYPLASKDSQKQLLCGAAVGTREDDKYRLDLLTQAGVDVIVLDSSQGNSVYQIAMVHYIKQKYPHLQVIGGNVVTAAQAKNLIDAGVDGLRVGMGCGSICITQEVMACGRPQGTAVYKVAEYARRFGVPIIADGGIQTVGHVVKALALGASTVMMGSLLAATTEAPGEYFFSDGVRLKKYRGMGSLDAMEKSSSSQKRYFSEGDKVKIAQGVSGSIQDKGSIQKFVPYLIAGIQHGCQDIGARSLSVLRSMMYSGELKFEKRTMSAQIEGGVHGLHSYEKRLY

SMILES | IC50 [1] [nM] | IC50 (CCRF-CEM [2]) [nM] | IC50 (CCRF-CEM [3]) [nM] | IC50 [4] [nM] | IC50 [5] [nM]
COc1cc(NC(=O)c2ccc(C)s2)ccc1-c1cnco1 | 110 |  | 8800 |  | 
COc1cc(NC(=O)/C=C/c2cccc(Cl)c2)ccc1-c1cnco1 | 300 | > 1000 |  |  | 
COc1cc(NC(=O)/C=C/c2ccco2)ccc1-c1cnco1 | 28 |  | 6600 |  | 
COc1cc(NC(=O)c2cc3ccccn3c2)ccc1-c1cnco1 | 140 | > 1000 |  |  | 
COc1cc(NC(=O)/C=C/c2ccccc2F)ccc1-c1cnco1 | 740 | > 1000 |  |  | 
COc1cc(NC(=O)/C=C/c2ccccc2C)ccc1-c1cnco1 | 35 | > 1000 |  |  | 
COc1cc(NC(=O)c2ccc(C)c(C)c2)ccc1-c1cnco1 | 260 | > 1000 |  |  | 
COc1cc(NC(=O)c2ccc(C(C)(C)C)o2)ccc1-c1cnco1 | 130 | > 1000 |  |  | 
COc1cc(NC(=O)c2cc3ccccc3s2)ccc1-c1cnco1 | 170 | > 1000 |  |  | 
COc1cc(NC(=O)Cc2ccccc2)ccc1-c1cnco1 | 970 | > 1000 |  |  | 
COc1cc(NC(=O)/C=C/c2cccc(F)c2)ccc1-c1cnco1 | 200 | > 1000 |  |  | 
COc1cc(NC(=O)Nc2cccc(C)c2)ccc1-c1cnco1 |  | > 1000 |  |  | 
COc1cc(NC(=O)c2cc3ccccc3n2C)ccc1-c1cnco1 | 130 |  | 7700 |  | 
COc1cc(NC(=O)c2cccn2C)ccc1-c1cnco1 | 890 | > 1000 |  |  | 
COc1cc(NC(=O)c2c[nH]c3ccccc23)ccc1-c1cnco1 | > 3000 | > 1000 |  |  | 
COc1cc(NC(=O)/C=C/c2c[nH]c3ccccc23)ccc1-c1cnco1 | 410 | > 1000 |  |  | 
COc1cc(NC(=O)/C=C/c2ccc3ccccc3n2)ccc1-c1cnco1 | 630 | > 1000 |  |  | 
COc1cc(NC(=O)c2ccc3c(c2)OCO3)ccc1-c1cnco1 | 330 | > 1000 |  |  | 
COc1cc(NC(=O)c2cccs2)ccc1-c1cnco1 | 810 | > 1000 |  |  | 

Second part, the compound after the results:

IC50 [1] [nM] | IC50 (CCRF-CEM [2]) [nM] | IC50 (CCRF-CEM [3]) [nM] | IC50 [4] [nM] | IC50 [5] [nM] | SMILES
590 | > 1000 |  |  |  | COc1cc(NC(=O)/C=C/c2cccc(C)c2)ccc1-c1cnco1
870 | > 1000 |  |  |  | COc1cc(NC(=O)c2ccc(-c3ccccn3)s2)ccc1-c1cnco1
210 | > 1000 |  |  |  | COc1cc(NC(=O)/C=C/c2cccnc2)ccc1-c1cnco1
540 | > 1000 |  |  |  | COc1cc(NC(=O)c2cc(C)c(C)o2)ccc1-c1cnco1
960 | > 1000 |  |  |  | COc1ccccc1/C=C\C(=O)Nc1ccc(-c2cnco2)c(OC)c1
110 | > 1000 |  | > 1000 |  | COc1cc(NC(=O)c2cc3ccccc3[nH]2)ccc1-c1cnco1
57 |  | 8700 |  |  | COc1cc(NC(=O)/C=C/c2ccncc2)ccc1-c1cnco1
630 | > 1000 |  |  |  | COc1cc(NC(=O)c2ccc3[nH]ccc3c2)ccc1-c1cnco1
60 | > 1000 |  |  |  | COc1cc(NC(=O)/C=C/c2ccccc2Cl)ccc1-c1cnco1
 | > 1000 |  |  | 630 | COc1cc(NC(=O)c2ccccc2)ccc1-c1cnco1
110 | > 1000 |  |  |  | COc1ccccc1/C=C/C(=O)Nc1ccc(-c2cnco2)c(OC)c1
> 1000 | > 1000 |  |  |  | COc1cc(NC(=O)c2occc2C)ccc1-c1cnco1
120 | > 1000 |  |  |  | COc1cc(NC(=O)/C=C/c2ccc(F)cc2)ccc1-c1cnco1
66 | > 1000 |  |  |  | COc1cc(NC(=O)/C=C/c2cccs2)ccc1-c1cnco1
230 | > 1000 |  |  |  | COc1cc(NC(=O)/C=C/c2ccc(Cl)cc2)ccc1-c1cnco1
73 | > 1000 |  |  |  | COc1cc(NC(=O)/C=C/c2ccccc2)ccc1-c1cnco1
2500 | > 1000 |  |  |  | COc1cc(NC(=O)c2ccco2)ccc1-c1cnco1
210 | > 1000 |  |  |  | COc1cc(NC(=O)c2cc3ccccc3o2)ccc1-c1cnco1
75 | > 1000 |  |  |  | COc1cc(NC(=O)/C=C/c2c(C)cc(F)cc2C)ccc1-c1cnco1
210 | > 1000 |  |  |  | COc1cc(NC(=O)/C=C/c2ccc(C)cc2)ccc1-c1cnco1
> 1000 | > 1000 |  |  |  | COc1cc(NC(=O)c2[nH]nc3ccccc23)ccc1-c1cnco1
